The record followed here is ChEMBL document CHEMBL5321262, “Antiviral Activity of Cannabidiolic Acid and Its Methyl Ester against SARS-CoV-2” (J Nat Prod, 2023).

The term CC50 denotes the concentration at which the toxic effect on the cells reaches its halfway point. For orientation: IC50 means the concentration at which inhibition is half-maximal. Broadly, the inhibition is the drop in the measured response relative to a control, in per cent.

The nature of data set [1]: Cytotoxicity against African green monkey Vero E6 cells measured after 72 hrs by LDH assay. Format: toxicity, cell-based, Vero C1008. As to conditions: chlorocebus sabaeus. The gist of the method: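 Vero E6 seeded at 2 × 10^4 cells/well and held overnight at 37 °C, 5% CO2. Compounds added at final 2.3–300.0 µM (8 two-fold steps) with DMSO fixed at 0.5% v/v. After 72 h, LDH-WST read-out at 490 nm, with % cytotoxicity taken against DMSO control. CC50 from nonlinear dose–response regression.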

Data set [2] has as its system SARS-CoV-2. In words: Antiviral activity against SARS-CoV-2 Italian strain PV10734 infected in African green monkey Vero E6 cells assessed as reduction in virus-induced cytopathic effect preincubated with virus for 1 hr followed by infection with cells and measured after 72 hrs by microscopic analysis. The data set is classed as functional, organism-based. As to conditions: Severe acute respiratory syndrome coronavirus 2, time 73.0 hrs.

Data set [3] deals with SARS-CoV-2. In words: Antiviral activity against SARS-CoV-2 Italian strain PV10734 infected in African green monkey Vero E6 cells assessed as reduction in virus titers of progeny virus in supernatant measured after 72 hrs by CPE assay. The data set is classed as functional, organism-based. Conditions: Severe acute respiratory syndrome coronavirus 2, PV10734, Vero C1008, 72 h.

Data set [4] concerns SARS-CoV-2. In words: Antiviral activity against SARS-CoV-2 Italian strain PV10734 infected in African green monkey Vero E6 cells assessed as reduction in viral replication at 37.5 uM measured at 72 hrs post-infection by qRT-PCR analysis. Format: functional, organism-based. As to conditions: Severe acute respiratory syndrome coronavirus 2.
Data set [5] concerns SARS-CoV-2. In words: Antiviral activity against SARS-CoV-2 Italian strain PV10734 infected in African green monkey Vero E6 cells assessed as reduction in virus-induced cytopathic effect at 37.5 uM preincubated with virus for 1 hr followed by infection with cells and measured after 72 hrs by microscopic analysis. The data set is classed as functional, organism-based. As to conditions: Severe acute respiratory syndrome coronavirus 2, time 73.0 hrs. (In general: Cytopathic effects are the visible damage that an infection or toxin causes in cultured cells.)

Data set [6] concerns SARS-CoV-2. In words: Antiviral activity against SARS-CoV-2 Italian strain PV10734 infected in African green monkey Vero E6 cells assessed as inhibition of virus titers of progeny virus in supernatant at 37.5 uM measured after 72 hrs by CPE assay relative to control. Format: functional. As to conditions: Severe acute respiratory syndrome coronavirus 2, PV10734, Vero C1008.
Data set [7] is described as follows: Stability of compound in African green monkey Vero E6 cell lysates assessed as decarboxylation at 37.5 uM measured upto 30 mins by UHPLC-HRMS analysis. The data set is classed as ADME, subcellular. Conditions: chlorocebus sabaeus, vero c1008, 0.5 h.
The nature of data set [8]: Stability of compound in cell culture media at 37.5 uM measured upto 30 mins by UHPLC-HRMS analysis. The data set is classed as physicochemical. As to conditions: 0.5 h.
The test system of data set [9] is SARS-CoV-2. In words: Antiviral activity against SARS-CoV-2 Italian strain PV10734 infected in African green monkey Vero E6 cells assessed as reduction in virus-induced cytopathic effect at 75 uM preincubated with virus for 1 hr followed by infection with cells and measured after 72 hrs by microscopic analysis. Format: functional, organism-based. Conditions: Severe acute respiratory syndrome coronavirus 2, time 73.0 hrs.

The test system of data set [10] is SARS-CoV-2. In words: Antiviral activity against SARS-CoV-2 Italian strain PV10734 infected in African green monkey Vero E6 cells assessed as inhibition of virus titers of progeny virus in supernatant at 75 uM measured after 72 hrs by CPE assay relative to control. Format: functional. As to conditions: Severe acute respiratory syndrome coronavirus 2, PV10734, Vero C1008.

For data set [11], the system named is SARS-CoV-2. In words: Antiviral activity against SARS-CoV-2 Italian strain PV10734 infected in African green monkey Vero E6 cells assessed as reduction in viral replication at 75 uM measured at 72 hrs post-infection by qRT-PCR analysis. Format: functional, organism-based. As to conditions: Severe acute respiratory syndrome coronavirus 2.
The nature of data set [12]: Stability of compound in African green monkey Vero E6 cell lysates assessed as decarboxylation at 75 uM measured upto 30 mins by UHPLC-HRMS analysis. The data set is classed as ADME, subcellular. As to conditions: chlorocebus sabaeus, vero c1008, 0.5 h.

Activity calls are given as the source filed them. The rule behind the calls is not given here.

The compound `CCCc1cc(O)c(C/C=C(\C)CCC=C(C)C)c(O)c1` displayed a half-maximal cytotoxic concentration (CC50) at 72 h in data set [1] of 58.1 µM. Further, in the data set on SARS-CoV-2 [2], the result was inactive.
In data set [1], `C=C(C)[C@@H]1CCC(C)=C[C@H]1c1c(O)cc(CCCCC)c(C(=O)OC)c1O` had a 50% cytotoxic concentration (CC50) at 72 h of 52.4 µM. For the same compound, in the data set with SARS-CoV-2 [3], the half-maximal inhibitory concentration (IC50) amounted to 18.4 µM. Besides, the result in the data set on SARS-CoV-2 [4] and with SARS-CoV-2 [5] was Active. Further, the inhibition at 37.5 µM in the data set on SARS-CoV-2 [6] is above 90%. The Stability result in [7] and in [8] was “Stable” in each case.
As to `CCCCCc1cc(O)c2c(c1)OC(C)(CCC=C(C)C)C=C2` (stereo not given) [CANNABICHROMENE], in data set [1], the CC50 at 72 h came to 59.3 µM. For the same compound, in the data set on SARS-CoV-2 [2], the result was inactive.
`C=C(C)[C@@H]1CCC(C)=C[C@H]1c1c(O)cc(CCCCC)c(C(=O)O)c1O` [CANNABIDIOLIC ACID] displayed a cytotoxic concentration (CC50) at 72 h in data set [1] of 119 µM. Further, the outcome with SARS-CoV-2 [9] and with SARS-CoV-2 [11] was Active. Also, the IC50 with SARS-CoV-2 [3] turned out to be 42.7 µM. The inhibition at 75 µM in the data set with SARS-CoV-2 [10] is above 90%. The Stability result in [12] was “Unstable”.
Take `C=C(C)[C@@H]1CCC(C)=C[C@H]1c1c(O)cc(CCCCC)cc1O` [CANNABIDIOL]: the half-maximal cytotoxic concentration (CC50) at 72 h in data set [1] is 28.9 µM. Besides, in the data set with SARS-CoV-2 [2], the outcome was inactive.
Take `C=C(C)[C@@H]1CCC(C)=C[C@H]1c1c(O)cc(CCC)cc1O` [CANNABIDIVARIN]: in [1], it took 26 µM to reach half-maximal cytotoxicity (CC50 at 72 h). For the same compound, the outcome in the data set with SARS-CoV-2 [2] was inactive.
For `CCCCCc1cc(O)c(C/C=C(\C)CCC=C(C)C)c(O)c1C(=O)O` [CANNABIGEROLIC ACID], in that order: 43.9 µM and “inactive”.
For `CCCCCc1cc(O)c(C/C=C(\C)CCC=C(C)C)c(O)c1` [CANNABIGEROL], in that order: 58 µM and “inactive”.
